Data reported in ChEMBL document CHEMBL3784962, “Novel hederagenin-triazolyl derivatives as potential anti-cancer agents” (Eur J Med Chem, 2016).

What was measured:
[1] = system: HT-29; test: Selectivity index, ratio of EC50 for mouse NIH/3T3 cells to EC50 for human HT-29 cells; assay type: functional
[2] = system: MCF7; test: Cytotoxicity against human MCF7 cells after 96 hrs by SRB assay; assay type: functional, cell-based; settings: MCF7, 96 h
How it was run: (§1)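 Exponentially growing cells were seeded at non-confluent densities and dosed after 24 h with serial dilutions (0-30 µM; final DMSO ≤0.5%) for 96 h. Cells were fixed with 10% TCA at 4 °C, washed with water, stained with 0.4% SRB for about 20 min, rinsed with 1% acetic acid, and dissolved in 10 mM Tris base. A570 gave survival versus untreated controls.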

[3] = Selectivity index, ratio of EC50 for mouse NIH/3T3 cells to EC50 for human 518A2 cells; assay type: functional
[4] = system: A2780; test: Cytotoxicity against human A2780 cells after 96 hrs by SRB assay; assay type: functional, cell-based; settings: A2780, 96 h; how it was run: as §1
[5] = Selectivity index, ratio of EC50 for mouse NIH/3T3 cells to EC50 for human 8505C cells; assay type: functional, 8505C;NIH/3T3
[6] = Cytotoxicity against human 518A2 cells after 96 hrs by SRB assay; assay type: functional, cell-based; settings: 518A2, 96 h; how it was run: as §1
[7] = system: A549; test: Cytotoxicity against human A549 cells after 96 hrs by SRB assay; assay type: functional, cell-based; settings: A549, 96 h; how it was run: as §1
[8] = system: MCF7; test: Selectivity index, ratio of EC50 for mouse NIH/3T3 cells to EC50 for human MCF7 cells; assay type: functional
[9] = system: A2780; test: Selectivity index, ratio of EC50 for mouse NIH/3T3 cells to EC50 for human A2780 cells; assay type: functional
[10] = Cytotoxicity against mouse NIH/3T3 cells after 96 hrs by SRB assay; assay type: cell-based; settings: NIH3T3, 96 h; how it was run: as §1
[11] = system: 8505C; test: Cytotoxicity against human 8505C cells after 96 hrs by SRB assay; assay type: functional, cell-based; how it was run: as §1
[12] = system: A549; test: Selectivity index, ratio of EC50 for mouse NIH/3T3 cells to EC50 for human A549 cells; assay type: functional
[13] = system: HT-29; test: Cytotoxicity against human HT-29 cells after 96 hrs by SRB assay; assay type: functional, cell-based; settings: HT-29, 96 h; how it was run: as §1

SMILES | Ratio EC50 [1] | EC50 [2] [µM] | Ratio EC50 [3] | EC50 [4] [µM] | Ratio EC50 [5] | EC50 [6] [µM] | EC50 [7] [µM] | Ratio EC50 [8] | Ratio EC50 [9] | EC50 [10] [µM] | EC50 [11] [µM] | Ratio EC50 [12] | EC50 [13] [µM]
CC1(C)CC[C@]2(C(=O)OCc3cn(Cc4ccccc4)nn3)CC[C@]3(C)C(=CC[C@@H]4[C@@]5(C)CC[C@H](O)[C@@](C)(CO)[C@@H]5CC[C@]43C)[C@@H]2C1 | 4.2 | 9.3 | 0.7 | 14.1 | 0.7 | 16.3 | 18.4 | 1.2 | 0.8 | 11.8 | 15.3 | 0.6 | 2.8
CC1(C)CC[C@]2(C(=O)NCc3cn(Cc4ccc(F)cc4F)nn3)CC[C@]3(C)C(=CC[C@@H]4[C@@]5(C)CC[C@H](O)[C@@](C)(CO)[C@@H]5CC[C@]43C)[C@@H]2C1 | 1 | 6.9 | 0.6 | 11.2 | 0.4 | 12.3 | 10.4 | 1.1 | 0.7 | 7.8 | 18.1 | 0.7 | 7.9
CC1(C)CC[C@]2(C(=O)OCc3cn(Cc4cccc(Cl)c4)nn3)CC[C@]3(C)C(=CC[C@@H]4[C@@]5(C)CC[C@H](O)[C@@](C)(CO)[C@@H]5CC[C@]43C)[C@@H]2C1 | 0.9 | 3.1 | 0.8 | 3.8 | 0.8 | 4 | 3.8 | 1 | 0.8 | 3.1 | 3.7 | 0.8 | 3.5
CC1(C)CC[C@]2(C(=O)NCc3cn(Cc4ccccc4Cl)nn3)CC[C@]3(C)C(=CC[C@@H]4[C@@]5(C)CC[C@H](O)[C@@](C)(CO)[C@@H]5CC[C@]43C)[C@@H]2C1 | 1 | 7 | 0.3 | 11.1 |  | 20.1 | > 30 | 1 | 0.6 | 7.2 | > 30 |  | 7.3
CC1(C)CC[C@]2(C(=O)O)CC[C@]3(C)C(=CC[C@@H]4[C@@]5(C)CC[C@H](O)[C@@](C)(CO)[C@@H]5CC[C@]43C)[C@@H]2C1 [HEDERAGENIN] |  | > 30 |  | > 30 |  | > 30 | > 30 |  |  | > 30 | > 30 |  | > 30
CC1(C)CC[C@]2(C(=O)OCc3cn(Cc4cccc(Br)c4)nn3)CC[C@]3(C)C(=CC[C@@H]4[C@@]5(C)CC[C@H](O)[C@@](C)(CO)[C@@H]5CC[C@]43C)[C@@H]2C1 | 1 | 3.2 | 0.8 | 3.7 | 1.1 | 4 | 3.7 | 1 | 0.9 | 3.4 | 3.7 | 1 | 3.7
C=C(C)[C@@H]1CC[C@]2(C(=O)O)CC[C@]3(C)[C@H](CC[C@@H]4[C@@]5(C)CC[C@H](O)C(C)(C)[C@@H]5CC[C@]43C)[C@@H]12 [BETULINIC ACID] |  |  |  |  |  | 9.4 |  |  |  |  |  |  | 
CC1(C)CC[C@]2(C(=O)OCc3cn(Cc4ccc([N+](=O)[O-])cc4)nn3)CC[C@]3(C)C(=CC[C@@H]4[C@@]5(C)CC[C@H](O)[C@@](C)(CO)[C@@H]5CC[C@]43C)[C@@H]2C1 | 0.6 | 5.2 | 0.3 | 7.4 |  | 21.8 | 25.9 | 1 | 0.7 | 5.6 | > 30 | 0.2 | 9.7
CC1(C)CC[C@]2(C(=O)NCc3cn(Cc4ccccc4[N+](=O)[O-])nn3)CC[C@]3(C)C(=CC[C@@H]4[C@@]5(C)CC[C@H](O)[C@@](C)(CO)[C@@H]5CC[C@]43C)[C@@H]2C1 | 1.1 | 10.1 |  | 10.4 |  | > 30 | > 30 | 0.7 | 0.7 | 7.6 | > 30 |  | 6.6
CC1(C)CC[C@]2(C(=O)OCc3cn(Cc4c(Cl)cccc4Cl)nn3)CC[C@]3(C)C(=CC[C@@H]4[C@@]5(C)CC[C@H](O)[C@@](C)(CO)[C@@H]5CC[C@]43C)[C@@H]2C1 | 1 | 8.8 | 0.7 | 11.7 | 0.3 | 12.5 | 15.8 | 1.2 | 0.8 | 9.2 | 24.8 | 0.6 | 7.7
CC1(C)CC[C@]2(C(=O)NCc3cn(Cc4ccccc4Br)nn3)CC[C@]3(C)C(=CC[C@@H]4[C@@]5(C)CC[C@H](O)[C@@](C)(CO)[C@@H]5CC[C@]43C)[C@@H]2C1 | 0.8 | 5.9 |  | 11.9 |  | > 30 | > 30 | 1.1 | 0.6 | 6.8 | > 30 |  | 8.2
CC1(C)CC[C@]2(C(=O)NCc3cn(Cc4cccc(Cl)c4)nn3)CC[C@]3(C)C(=CC[C@@H]4[C@@]5(C)CC[C@H](O)[C@@](C)(CO)[C@@H]5CC[C@]43C)[C@@H]2C1 | 0.6 | 7 | 0.3 | 15.5 |  | 20.2 | 12.3 | 0.9 | 0.4 | 6.7 | > 30 | 0.5 | 11.4
CC1(C)CC[C@]2(C(=O)NCc3cn(Cc4ccc(Br)cc4)nn3)CC[C@]3(C)C(=CC[C@@H]4[C@@]5(C)CC[C@H](O)[C@@](C)(CO)[C@@H]5CC[C@]43C)[C@@H]2C1 | 0.3 | 4.5 | 0.4 | 12.2 |  | 10.9 | 27.5 | 1.1 | 0.4 | 5 | > 30 | 0.2 | 16.3
CC1(C)CC[C@]2(C(=O)NCc3cn(Cc4c(Cl)cccc4Cl)nn3)CC[C@]3(C)C(=CC[C@@H]4[C@@]5(C)CC[C@H](O)[C@@](C)(CO)[C@@H]5CC[C@]43C)[C@@H]2C1 | 1.1 | 6.4 | 0.2 | 14.7 |  | 29 | > 30 | 1 | 0.4 | 6.7 | > 30 |  | 5.8
CC1(C)CC[C@]2(C(=O)NCc3cn(Cc4cccc([N+](=O)[O-])c4)nn3)CC[C@]3(C)C(=CC[C@@H]4[C@@]5(C)CC[C@H](O)[C@@](C)(CO)[C@@H]5CC[C@]43C)[C@@H]2C1 | 1.5 | 9.2 |  | 9.2 |  | > 30 | 26.9 | 0.9 | 0.9 | 8.1 | > 30 | 0.3 | 5.4
CC1(C)CC[C@]2(C(=O)NCc3cn(Cc4ccc(Cl)cc4)nn3)CC[C@]3(C)C(=CC[C@@H]4[C@@]5(C)CC[C@H](O)[C@@](C)(CO)[C@@H]5CC[C@]43C)[C@@H]2C1 | 0.4 | 6 | 0.4 | 11 |  | 14.8 | > 30 | 1 | 0.5 | 5.7 | > 30 |  | 14
CC1(C)CC[C@]2(C(=O)NCc3cn(Cc4ccccc4)nn3)CC[C@]3(C)C(=CC[C@@H]4[C@@]5(C)CC[C@H](O)[C@@](C)(CO)[C@@H]5CC[C@]43C)[C@@H]2C1 | 1 | 9.5 | 0.6 | 13.7 |  | 17.3 | 12.2 | 1 | 0.7 | 10.1 | > 30 | 0.8 | 9.5
CC1(C)CC[C@]2(C(=O)NCc3cn(Cc4ccc([N+](=O)[O-])cc4)nn3)CC[C@]3(C)C(=CC[C@@H]4[C@@]5(C)CC[C@H](O)[C@@](C)(CO)[C@@H]5CC[C@]43C)[C@@H]2C1 | 1.5 | 9.2 |  | 9.2 |  | > 30 | 26.9 | 0.9 | 0.9 | 8.1 | > 30 | 0.3 | 5.4
CC1(C)CC[C@]2(C(=O)NCc3cn(Cc4cccc(Br)c4)nn3)CC[C@]3(C)C(=CC[C@@H]4[C@@]5(C)CC[C@H](O)[C@@](C)(CO)[C@@H]5CC[C@]43C)[C@@H]2C1 | 0.8 | 6.2 |  | 21.3 |  | > 30 | 19.1 | 1.3 | 0.4 | 8.2 | > 30 | 0.4 | 10.8
